Laboratory results published in ChEMBL document CHEMBL4033778, “Species-Selective Pyrimidineamine Inhibitors of Trypanosoma brucei S-Adenosylmethionine Decarboxylase” (J Med Chem, 2018).
Calls of active or inactive are those of the source. The rule behind the calls is not given here.

Key:
[1] = biological target: T1, S-adenosylmethionine decarboxylase proenzyme (Homo sapiens, UniProt P17707); test: Inhibition of recombinant human N-terminal His6-tagged AdoMetDC expressed in Escherichia coli BL21/DE3 cells at pH 7.2 by RapidFire-MS-based enzyme activity assay
T1 sequence (P17707 whole entry): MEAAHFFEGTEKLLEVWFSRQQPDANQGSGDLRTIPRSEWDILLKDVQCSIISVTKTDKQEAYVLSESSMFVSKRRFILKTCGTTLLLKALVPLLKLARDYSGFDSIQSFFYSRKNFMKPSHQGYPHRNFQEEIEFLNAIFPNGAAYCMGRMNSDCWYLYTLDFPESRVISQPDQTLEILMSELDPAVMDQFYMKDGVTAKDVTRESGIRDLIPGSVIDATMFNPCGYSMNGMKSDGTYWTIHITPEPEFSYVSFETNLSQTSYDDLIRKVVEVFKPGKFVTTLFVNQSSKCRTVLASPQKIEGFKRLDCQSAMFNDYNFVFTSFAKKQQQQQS

[2] = test system: Trypanosoma brucei brucei; test: Antitrypanosomal activity against bloodstream form Trypanosoma brucei brucei Lister 427 after 48 hrs by CellTiter-Glo assay; type: functional; details: Lister 427, 48 h
In short: (§1)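 Bloodstream-form parasites grown in HMI-19 with fetal bovine serum, exposed 48 h to a 3-fold serial dilution (0.0038–25 μM or 0.015–100 μM final; 0.1% DMSO vehicle). Cell density read by ATP bioluminescence (CellTiter-Glo). Triplicate; EC50 from normalized response vs log concentration fit, bottom fixed at 0, Hill slope fixed at –8 when curve steepness gave ambiguous fit. Percent inhibition given at top concentration when <50%.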

[3] = Inhibition of recombinant Trypanosoma brucei N-terminal His6-tagged AdoMetDC/prozyme hetrodimer expressed in Escherichia coli BL21/DE3 cells at pH 7.2 by RapidFire-MS-based enzyme activity assay
[4] = test system: Trypanosoma brucei brucei; test: Antitrypanosomal activity against blood stream form Trypanosoma brucei brucei Lister 427 at 25 uM after 48 hrs by CellTiter-Glo assay; type: functional; in short: as §1
Trypanosoma brucei [5] = test: Inhibition of recombinant Trypanosoma brucei N-terminal His6-tagged AdoMetDC/prozyme hetrodimer expressed in Escherichia coli BL21/DE3 cells at 180 uM at pH 7.2 by RapidFire-MS-based enzyme activity assay
In short: (§2)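 Steady-state decarboxylation of S-adenosyl-L-methionine by purified TbAdoMetDC/prozyme at pH 7.2; decarboxylated AdoMet product read by RapidFire–MS. Inhibitor added from DMSO to 2% final DMSO. Percent inhibition reported at the top tested concentration when mean inhibition stayed below 50%; triplicate.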

[6] = biological target: T2, S-adenosylmethionine decarboxylase proenzyme (Trypanosoma brucei brucei) (UniProt P50244); test: Inhibition of AdoMetDC in bloodstream form Trypanosoma brucei brucei Lister 427 assessed as increase in prozyme level at 1.5 times EC50 after 24 hrs by Western blot method
T2 sequence (whole entry): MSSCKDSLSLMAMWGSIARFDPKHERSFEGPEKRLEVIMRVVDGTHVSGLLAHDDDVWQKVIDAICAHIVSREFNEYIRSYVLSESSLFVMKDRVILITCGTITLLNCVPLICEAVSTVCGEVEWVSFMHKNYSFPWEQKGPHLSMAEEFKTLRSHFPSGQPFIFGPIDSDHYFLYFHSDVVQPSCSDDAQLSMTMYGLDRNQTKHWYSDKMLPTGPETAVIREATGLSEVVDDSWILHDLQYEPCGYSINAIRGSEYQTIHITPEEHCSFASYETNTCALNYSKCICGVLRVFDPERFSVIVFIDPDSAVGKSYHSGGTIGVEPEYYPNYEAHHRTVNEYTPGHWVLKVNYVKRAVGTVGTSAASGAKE

Trypanosoma brucei [7] = test: Inhibition of recombinant Trypanosoma brucei N-terminal His6-tagged AdoMetDC/prozyme hetrodimer expressed in Escherichia coli BL21/DE3 cells at 21 uM at pH 7.2 by RapidFire-MS-based enzyme activity assay; in short: as §2
[8] = biological target: T3, S-adenosylmethionine decarboxylase proenzyme (Homo sapiens) (UniProt P17707); test: Inhibition of recombinant human N-terminal His6-tagged AdoMetDC expressed in Escherichia coli BL21/DE3 cells at 180 uM at pH 7.2 by RapidFire-MS-based enzyme activity assay
T3 sequence (whole entry): T1 sequence (P17707 whole entry)

[9] = Selectivity ratio of IC50 for recombinant human N-terminal His6-tagged AdoMetDC expressed in Escherichia coli BL21/DE3 cells to IC50 for recombinant Trypanosoma brucei N-terminal His6-tagged AdoMetDC/prozyme hetrodimer expressed in Escherichia coli BL21/DE3 cells
In short: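 Both enzymes assayed at pH 7.2 by RapidFire–MS, monitoring decarboxylated AdoMet. Inhibitor run as a 3-fold dilution series from 0.01 to 180 μM final, with 2% DMSO final. Data normalized to 0.5 μM Genz-644131 as full inhibition. IC50 fitted with bottom fixed at 0 and Hill slope fixed at −1, triplicate. Ratio is human IC50 over parasite IC50.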

Row | Structure (SMILES) | IC50 [1] [µM] | IC50 [3] [µM] | inhibition (Trypanosoma brucei [5]) [%] | other results
1 | Cc1cc(Nc2cc(Cl)cc(-c3ccc(F)c(Cl)c3)c2)nc(N)n1 | > 180 | 157 | – | IC50 [2]: 3.2 µM
2 | Cc1cc(Nc2cccc(Cl)c2C)nc(N)n1 | > 180 | > 180 | – | Activity [4]: 29%
3 | Cc1cc(Nc2ccc(Br)cc2F)nc(N)n1 | > 180 | > 180 | – | Activity [4]: 25%
4 | Cc1cc(Nc2cc(Cl)cc(-c3ccc(N(C)C)cc3)c2)nc(N)n1 | > 180 | – | 34 | –
5 | Cc1cc(Nc2cc(Cl)c(Oc3ccccc3)c(Cl)c2)nc(N)n1 | > 180 | – | 38 | –
6 | Cc1cc(Nc2cccc(Cl)c2Cl)nc(N)n1 | > 180 | 137 | – | Activity [4]: 27%
7 | Nc1nc(Cl)cc(Nc2cc(Cl)cc(Cl)c2)n1 | > 180 | > 180 | – | inhibition [6]: inactive
8 | Cc1cc(Nc2cc(Cl)ccc2C)nc(N)n1 | > 180 | > 180 | – | Activity [4]: 28%
9 | Cc1cc(Nc2cc(Cl)cc(-c3cncs3)c2)nc(N)n1 | > 21 | – | – | inhibition (Trypanosoma brucei [7]): 42%
10 | Nc1nc(Nc2cc(Cl)cc(Cl)c2)cc(-c2ccccc2)n1 | > 21 | – | – | inhibition (Trypanosoma brucei [7]): 24%
11 | Cc1cc(Nc2cc(C(F)(F)F)ccc2Cl)nc(N)n1 | > 180 | 199 | – | Activity [4]: 28%
12 | Cc1cc(Nc2cc(Br)cc(Br)c2)nc(N)n1 | – | 1.9 | – | inhibition [8]: 31%; Ratio IC50 [9]: > 100
13 | Cc1nc(N)cc(Nc2cc(Cl)cc(Br)c2)n1 | > 180 | – | 24 | –
14 | Cc1cc(Nc2cc(Cl)cc(Br)c2)nc(N)n1 | – | 2.2 | – | inhibition [8]: 33%
15 | Nc1cnccc1Nc1cc(Cl)cc(Cl)c1 | > 180 | – | 21 | –
16 | Cc1nc(N)nc(Nc2cc(Cl)cc(Cl)c2)c1C | – | 4.8 | – | inhibition [8]: 25%
17 | Cc1cc(Nc2cc(Cl)cc(C(F)(F)F)c2)nc(N)n1 | – | 3.9 | – | inhibition [8]: 39%
18 | Cc1cc(Nc2cc(Br)cc(OCC(F)(F)F)c2)nc(N)n1 | 44 | 1.6 | – | Ratio IC50 [9]: 27

Row | Structure (SMILES) | IC50 [1] [µM] | IC50 [3] [µM] | inhibition (Trypanosoma brucei [5]) [%] | other results
19 | C=CCOc1cc(Br)cc(Nc2cc(C)nc(N)n2)c1 | – | 4.5 | – | IC50 [2]: 4.4 µM; inhibition [8]: 28%
20 | Cc1cc(Nc2cc(Cl)cc(Cl)c2)ncn1 | > 180 | > 180 | – | inhibition [6]: inactive
21 | Nc1nccc(Nc2cc(Cl)cc(Cl)c2)n1 | > 180 | 13 | – | inhibition [6]: Active
22 | Cc1cc(Nc2cccc(S(F)(F)(F)(F)F)c2)nc(N)n1 | > 180 | – | 23 | –
23 | Cc1cc(Nc2cc(Cl)cc(-c3ccsc3)c2)nc(N)n1 | – | 26 | – | inhibition [8]: 30%
24 | Cc1cc(N)cc(Nc2cc(Cl)cc(Cl)c2)n1 | > 180 | – | 24 | –
25 | Cc1cc(Nc2cc(Cl)c(O)c(Cl)c2)nc(N)n1 | > 180 | – | 33 | –
26 | COc1cc(Nc2cc(C)nc(N)n2)cc(OC)c1 | – | 17 | – | inhibition [8]: 21%
27 | Cc1cc(Nc2ccc(F)c(F)c2)nc(N)n1 | > 180 | – | 33 | Activity [4]: 25%
28 | Cc1cc(Nc2ccc(Cl)cc2Cl)nc(N)n1 | > 180 | > 180 | – | Activity [4]: 28%
29 | Cc1cc(Nc2cccc(Cl)c2)nc(N)n1 | > 180 | – | 35 | –
30 | Cc1cc(Nc2cc(Cl)c(F)c(Cl)c2)nc(N)n1 | – | 1.5 | – | Ratio IC50 [9]: > 100
31 | CC(=O)c1ccc(-c2cc(Cl)cc(Nc3cc(C)nc(N)n3)c2)cc1 | > 21 | – | – | inhibition (Trypanosoma brucei [7]): 28%
32 | Cc1cc(Nc2ccc(Cl)cc2)nc(N)n1 | > 180 | > 180 | – | Activity [4]: 28%
33 | Cc1cc(Nc2cccc(Br)c2)nc(N)n1 | > 180 | – | 41 | –
34 | Cc1cc(Nc2cc(Cl)ccc2Cl)nc(N)n1 | > 180 | 115 | – | Activity [4]: 23%
35 | COC(=O)c1cc(Nc2cc(C)nc(N)n2)cc(C(=O)OC)c1 | > 180 | – | 40 | –
36 | Cc1cc(Nc2cc(Br)c(F)c(Br)c2)nc(N)n1 | – | 1.6 | – | inhibition [8]: 43%
